Test results as given in PubChem BioAssay AID463145 (The Scripps Research Institute Molecular Screening Center, 2010).
The source made the active and inactive calls.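 Rule for the calls: active = FXR activation with a fold change above 2; inactive = the rest.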

Biological target: Bile acid receptor (Homo sapiens) (UniProt Q96RI1)
Experiment: activation of FXR ligand-binding domain – cell-based, luciferase luminescence, assay provider, powder samples, selectivity assay for RORA inverse agonist project, late-stage follow-up (AID 463145)
Settings: HEK293T GAL4-FXR LBD luciferase reporter, 18-24 h; at 10 µM; stronger effect = higher value
Procedure, shortened: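 Assay system – HEK293T cells cotransfected with GAL4-FXR LBD and UAS-luciferase reporter · Compound dosing – one dose, 10 µM nominal · Schedule – 20 h compound exposure after replating 24 h post-transfection · Technique – luciferase luminescence · Read-out – fold change versus DMSO vehicle · Controls – DMSO-treated cells as vehicle reference · Repeats – 6 replicates, averaged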

Chain of Bile acid receptor (Homo sapiens) (Q96RI1 whole entry, looked up, the tested form may be a part): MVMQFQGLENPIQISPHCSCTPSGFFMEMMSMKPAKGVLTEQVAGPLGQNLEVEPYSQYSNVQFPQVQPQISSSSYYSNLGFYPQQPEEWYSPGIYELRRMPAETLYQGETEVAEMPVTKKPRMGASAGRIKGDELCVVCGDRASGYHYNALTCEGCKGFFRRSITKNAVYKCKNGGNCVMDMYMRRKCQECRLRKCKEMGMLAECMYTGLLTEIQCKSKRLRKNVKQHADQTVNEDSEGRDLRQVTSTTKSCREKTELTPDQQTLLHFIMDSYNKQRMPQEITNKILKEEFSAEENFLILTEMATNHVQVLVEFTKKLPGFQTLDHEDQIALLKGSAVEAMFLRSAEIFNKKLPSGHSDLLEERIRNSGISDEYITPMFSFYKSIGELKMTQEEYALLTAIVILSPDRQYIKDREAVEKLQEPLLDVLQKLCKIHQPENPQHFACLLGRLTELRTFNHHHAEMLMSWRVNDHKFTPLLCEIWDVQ

SMILES | fold change
O=C(Nc1ccc(C(O)(C(F)(F)F)C(F)(F)F)cc1)c1ccccc1C(F)(F)F | 0.846 (inactive)
O=S(=O)(Nc1ccc(C(O)(C(F)(F)F)C(F)(F)F)cc1)c1cccs1 | 1.21 (inactive)
O=C(Nc1ccc(C(O)(C(F)(F)F)C(F)(F)F)cc1)c1ccc(Cl)cc1 | 1.14 (inactive)

The next lines start with the values.

fold change | SMILES
1.06 (inactive) | O=C(Nc1ccc(C(O)(C(F)(F)F)C(F)(F)F)cc1)c1c(F)cccc1F
1.52 (inactive) | O=C(Nc1ccc(C(O)(C(F)(F)F)C(F)(F)F)cc1)c1ccc(F)cc1F
1.07 (inactive) | O=C(Nc1ccc(C(O)(C(F)(F)F)C(F)(F)F)cc1)c1ccc(F)cc1Cl
